Calls of active or inactive are those of the source. The rule behind the calls is not given here.
How the values were obtained:
786-0 [1] = test: Induction of apoptosis in human 786-O cells assessed as necrotic cells at 5 uM incubated for 24 hrs by Annexin-V/propidium iodide staining based flow cytometric method (reference value: 0.83%); assay type: functional
SUNE1 [2] = test: Induction of apoptosis in human SUNE1 cells assessed as early apoptotic cells at 5 uM incubated for 24 hrs by Annexin-V/propidium iodide staining based flow cytometric method (reference value: 1.03%); assay type: functional
786-0 [3] = test: Effect on total eIF4E protein expression in human 786-O cells incubated for 24 hrs by Western blot analysis relative to control; assay type: cell-based; conditions: 786-0, 24 h
In short: (§1)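 Cells treated 24 h at 1 µM. The test compound was also given 6 h. Cells harvested, trypsinised and washed twice in cold PBS, then lysed in RIPA buffer on ice and sonicated. Lysate centrifuged cold at 10000 g for 30 min. Supernatant protein quantified, run on SDS-PAGE, transferred to PVDF and probed for ERK1/2, pERK1/2, MNK1, eIF4E and p-eIF4E.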

786-0 [4] = test: Effect on total MNK1 protein expression in human 786-O cells incubated for 24 hrs by Western blot analysis relative to control; assay type: cell-based; conditions: 786-0, 24 h; in short: as §1
786-0 [5] = test: Induction of apoptosis in human 786-O cells assessed as late apoptotic cells at 5 uM incubated for 24 hrs by Annexin-V/propidium iodide staining based flow cytometric method (reference value: 3.80%); assay type: functional
SUNE1 [6] = test: Effect on total eIF4E protein expression in human SUNE1 cells incubated for 24 hrs by Western blot analysis relative to control; assay type: ADME, cell-based; conditions: sune1, 24 h; in short: as §1
SUNE1 [7] = test: Effect on total ERK1/2 protein expression in human SUNE1 cells incubated for 24 hrs by Western blot analysis relative to control; assay type: ADME, cell-based; conditions: sune1, 24 h; in short: as §1
SUNE1 [8] = test: Induction of apoptosis in human SUNE1 cells incubated for 24 hrs by Annexin-V/propidium iodide staining based flow cytometric method (reference value: 93.79%); assay type: functional, cell-based
SUNE1 [9] = test: Induction of apoptosis in human SUNE1 cells assessed as early apoptotic cells at 1 uM incubated for 24 hrs by Annexin-V/propidium iodide staining based flow cytometric method (reference value: 1.03%); assay type: functional
SUNE1 [10] = test: Induction of apoptosis in human SUNE1 cells assessed as viable cells at 5 uM incubated for 24 hrs by Annexin-V/propidium iodide staining based flow cytometric method (reference value: 93.79%); assay type: functional; conditions: SUNE1, 24 h, read-out: Activity
CAKI-1 = test: Cytotoxicity against human Caki1 cells assessed as decrease in cell viability incubated for 24 hrs by MTT assay; assay type: functional, cell-based
In short: (§2)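 IC50 from an 8–10 point concentration gradient by MTT assay. Panel covers renal cell carcinoma and nasopharyngeal carcinoma lines. Values are mean ± SD, n = 3.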

786-0 [11] = test: Induction of apoptosis in human 786-O cells assessed as early apoptotic cells at 5 uM incubated for 24 hrs by Annexin-V/propidium iodide staining based flow cytometric method (reference value: 1.74%); assay type: functional
SUNE1 [12] = test: Induction of apoptosis in human SUNE1 cells assessed as viable cells at 1 uM incubated for 24 hrs by Annexin-V/propidium iodide staining based flow cytometric method (reference value: 93.79%); assay type: functional; conditions: SUNE1, 24 h, read-out: Activity
786-0 [13] = test: Induction of apoptosis in human 786-O cells assessed as late apoptotic cells at 1 uM incubated for 24 hrs by Annexin-V/propidium iodide staining based flow cytometric method (reference value: 3.80%); assay type: functional
[14] = biological target: T1, MAP kinase-interacting serine/threonine-protein kinase 1 (Homo sapiens, UniProt Q9BUB5); test: Inhibition of human MNK1 using CREBtide substrate by gamma-[32P]-ATP competitive inhibition assay
In short: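 Run as the Eurofins KinaseProfiler radiometric assay, competitive with γ-[32P]-ATP. IC50 taken as the mean of independent experiments; the footnote gives two.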
Target sequence in this assay (Q9BUB5 whole entry): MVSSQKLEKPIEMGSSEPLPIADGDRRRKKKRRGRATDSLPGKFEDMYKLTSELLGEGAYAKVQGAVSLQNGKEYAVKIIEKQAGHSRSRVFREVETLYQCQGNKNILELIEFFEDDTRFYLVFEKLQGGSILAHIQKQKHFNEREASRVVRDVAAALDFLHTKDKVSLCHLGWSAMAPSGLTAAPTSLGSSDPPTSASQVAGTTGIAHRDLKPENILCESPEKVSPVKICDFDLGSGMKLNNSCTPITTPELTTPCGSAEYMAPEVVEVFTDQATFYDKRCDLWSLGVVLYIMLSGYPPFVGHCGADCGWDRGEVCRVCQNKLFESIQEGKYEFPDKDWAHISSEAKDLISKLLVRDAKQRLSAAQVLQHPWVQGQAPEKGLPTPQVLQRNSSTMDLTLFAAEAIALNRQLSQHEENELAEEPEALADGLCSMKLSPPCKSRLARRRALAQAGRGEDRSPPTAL

786-0 [15] = test: Induction of apoptosis in human 786-O cells assessed as early apoptotic cells at 1 uM incubated for 24 hrs by Annexin-V/propidium iodide staining based flow cytometric method (reference value: 1.74%); assay type: functional
A498 = test: Cytotoxicity against human A498 cells assessed as decrease in cell viability incubated for 24 hrs by MTT assay; assay type: functional, cell-based; in short: as §2
786-0 [16] = test: Effect on total ERK1/2 protein expression in human 786-O cells incubated for 24 hrs by Western blot analysis relative to control; assay type: cell-based; conditions: 786-0, 24 h; in short: as §1
SUNE1 [17] = test: Induction of apoptosis in human SUNE1 cells assessed as late apoptotic cells at 1 uM incubated for 24 hrs by Annexin-V/propidium iodide staining based flow cytometric method (reference value: 4.11%); assay type: functional
[18] = biological target: T2, Mitogen-activated protein kinase; ERK1/ERK2 (Homo sapiens) (UniProt P27361+P28482); test: Inhibition of ERK1/2 phosphorylation in human SUNE1 cells at 1 uM incubated for 24 hrs by Western blot analysis relative to control; assay type: cell-based; in short: as §1
T2 sequence (P27361 whole entry, looked up): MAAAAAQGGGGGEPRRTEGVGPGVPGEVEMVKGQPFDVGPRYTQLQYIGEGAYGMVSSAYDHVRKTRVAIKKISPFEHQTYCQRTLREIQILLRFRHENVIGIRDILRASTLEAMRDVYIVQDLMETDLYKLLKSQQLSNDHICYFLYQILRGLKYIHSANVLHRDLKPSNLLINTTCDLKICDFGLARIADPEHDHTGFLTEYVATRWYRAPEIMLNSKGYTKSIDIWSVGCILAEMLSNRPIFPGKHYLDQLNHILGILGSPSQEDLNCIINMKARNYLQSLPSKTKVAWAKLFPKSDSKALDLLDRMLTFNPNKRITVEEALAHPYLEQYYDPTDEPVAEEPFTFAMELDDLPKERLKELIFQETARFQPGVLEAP
T2 sequence (P28482 whole entry, looked up): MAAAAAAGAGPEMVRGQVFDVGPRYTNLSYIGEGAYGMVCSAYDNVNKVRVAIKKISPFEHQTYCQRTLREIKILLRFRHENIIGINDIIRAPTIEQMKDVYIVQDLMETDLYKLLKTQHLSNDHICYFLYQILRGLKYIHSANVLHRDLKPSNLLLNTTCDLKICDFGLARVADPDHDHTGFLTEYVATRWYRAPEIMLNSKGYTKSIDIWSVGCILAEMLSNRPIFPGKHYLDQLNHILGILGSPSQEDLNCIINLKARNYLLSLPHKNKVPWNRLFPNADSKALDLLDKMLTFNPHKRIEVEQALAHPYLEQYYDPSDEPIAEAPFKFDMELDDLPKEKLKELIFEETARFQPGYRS

786-0 [19] = test: Cytotoxicity against human 786-O cells assessed as decrease in cell viability incubated for 24 hrs by MTT assay; assay type: functional, cell-based; in short: as §2
SUNE1 [20] = test: Induction of apoptosis in human SUNE1 cells assessed as necrotic cells at 1 uM incubated for 24 hrs by Annexin-V/propidium iodide staining based flow cytometric method (reference value: 1.07%); assay type: functional
[21] = biological target: T1, MAP kinase-interacting serine/threonine-protein kinase 1; test: Inhibition of MNK1 in human 786-O cells assessed as decrease in eIF4E phosphorylation at 1 uM incubated for 24 hrs by Western blot analysis relative to control; assay type: cell-based; in short: as §1
Target sequence in this assay (Q9BUB5 whole entry, looked up): as the sequence (Q9BUB5 whole entry) above

Homo sapiens = organism: Homo sapiens; test: Cytotoxicity against human HNE1 cells assessed as decrease in cell viability incubated for 24 hrs by MTT assay; assay type: functional, cell-based; in short: as §2
786-0 [22] = test: Induction of apoptosis in human 786-O cells incubated for 24 hrs by Annexin-V/propidium iodide staining based flow cytometric method; assay type: functional, cell-based
SUNE1 [23] = test: Induction of apoptosis in human SUNE1 cells assessed as late apoptotic cells at 5 uM incubated for 24 hrs by Annexin-V/propidium iodide staining based flow cytometric method (reference value: 4.11%); assay type: functional
SUNE1 [24] = test: Induction of apoptosis in human SUNE1 cells assessed as necrotic cells at 5 uM incubated for 24 hrs by Annexin-V/propidium iodide staining based flow cytometric method (reference value: 1.07%); assay type: functional
[25] = biological target: T2, Mitogen-activated protein kinase; ERK1/ERK2 (Homo sapiens); test: Inhibition of ERK1/2 phosphorylation in human 786-O cells at 1 uM incubated for 24 hrs by Western blot analysis relative to control; assay type: cell-based; in short: as §1
SUNE1 [26] = test: Effect on total MNK1 protein expression in human SUNE1 cells incubated for 24 hrs by Western blot analysis relative to control; assay type: ADME, cell-based; conditions: sune1, 24 h; in short: as §1
786-0 [27] = test: Induction of apoptosis in human 786-O cells assessed as viable cells at 5 uM incubated for 24 hrs by Annexin-V/propidium iodide staining based flow cytometric method (reference value: 93.63%); assay type: functional; conditions: 786-0, 24 h, read-out: Activity
CNE-2 = test: Cytotoxicity against human CNE2 cells assessed as decrease in cell viability incubated for 24 hrs by MTT assay; assay type: functional, cell-based; in short: as §2
786-0 [28] = test: Induction of apoptosis in human 786-O cells assessed as viable cells at 1 uM incubated for 24 hrs by Annexin-V/propidium iodide staining based flow cytometric method (reference value: 93.63%); assay type: functional; conditions: 786-0, 24 h, read-out: Activity
SUNE1 [29] = test: Cytotoxicity against human SUNE1 cells assessed as decrease in cell viability incubated for 24 hrs by MTT assay; assay type: functional, cell-based; in short: as §2
CNE = test: Cytotoxicity against human CNE1 cells assessed as decrease in cell viability incubated for 24 hrs by MTT assay; assay type: functional, cell-based; in short: as §2
786-0 [30] = test: Induction of apoptosis in human 786-O cells assessed as necrotic cells at 1 uM incubated for 24 hrs by Annexin-V/propidium iodide staining based flow cytometric method (reference value: 0.83%); assay type: functional

- IC50 [14]: 650 nM
- inhibition [18]: inactive
- inhibition [21]: Dose-dependent effect
- inhibition [25]: inactive
SMILES: COc1ccc(S(=O)(=O)N2CCc3c(sc4ncnc(Nc5ccc(F)cc5OC)c34)C2)cc1
- Activity (786-0 [1]): 7.88%
- Activity (SUNE1 [2]): 49.87%
- Activity (786-0 [3]): Non-Toxic
- Activity (786-0 [4]): Non-Toxic
- Activity (786-0 [5]): 11.79%
- Activity (SUNE1 [6]): Non-Toxic
- Activity (SUNE1 [7]): Non-Toxic
- Activity (SUNE1 [8]): Dose-dependent effect
- Activity (SUNE1 [9]): 34.6%
- viability at 5 µM (SUNE1 [10]): 35.9%
- Activity (CAKI-1): Active
- Activity (786-0 [11]): 37.44%
- viability at 1 µM (SUNE1 [12]): 36.6%
- Activity (786-0 [13]): 8.5%
- Activity (786-0 [15]): 17.94%
- Activity (A498): Active
- Activity (786-0 [16]): Non-Toxic
- Activity (SUNE1 [17]): 18.18%
- Activity (786-0 [19]): Active
- Activity (SUNE1 [20]): 10.6%
- Activity (Homo sapiens): Active
- Activity (786-0 [22]): Dose-dependent effect
- Activity (SUNE1 [23]): 10.61%
- Activity (SUNE1 [24]): 3.52%
- Activity (SUNE1 [26]): Non-Toxic
- viability at 5 µM (786-0 [27]): 42.9%
- Activity (CNE-2): Active
- viability at 1 µM (786-0 [28]): 68.9%
- Activity (SUNE1 [29]): Active
- Activity (CNE): Active
- Activity (786-0 [30]): 4.64%
